Bioassay records deposited in PubChem by Sanford-Burnham Center for Chemical Genomics.
Compounds with a hit are over-represented: about 1.8% of the library has one in this group of screens.
Hep lipid drop – modulators of hepatic lipid droplet formation; AML12 mouse hepatocytes, oleate lipid droplets, BODIPY imaging; inhibition, % at 6.5 µM; 0.4% of 240,000 active; AID 1656;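 active = lipid droplet intensity inhibited by at least 50%, with more than 500 cells counted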
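Material – AML12 mouse liver cells · Also added – oleate loading, 100 µM · Compound dosing – 6.5 µM single-point dosing · Times – overnight treatment with compound plus oleate · Measured by – fluorescence imaging, 20x objective, two fields per well · Read-out – percent inhibition of filter-corrected integrated lipid droplet intensity per well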
Jurkat NFkB inh – inhibitors of the PMA/ionomycin-induced NF-kB reporter in Jurkat cells; PMA/ionomycin-induced NF-kB luciferase reporter, luminescence; inhibition, % at 4 µM; 0.53% of 330,000 active; in the data active = inhibition above about 50%
H9c2 TAG inh – inhibitors of triacylglycerol accumulation; inhibition, % at 12.5 µM; H9c2 cells, Nile Red lipid (TAG) fluorescence; cells loaded with 200 µM oleic acid; 0.66% of 230,000 active;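 active = pattern-corrected inhibition of lipid staining of at least 50% with the nuclear-stain viability signal not falling by more than 50%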
697 NFkB inh – inhibitors of the PMA/ionomycin-induced NF-kB reporter in 697 B cells. 697 B-cell NF-kB luciferase reporter, 16 h. inhibition, % at 4 µM. 0.33% of 330,000 active. AID 435022; in the data active = inhibition above about 35%
iPSC survival up – enhancers of human iPSC single-cell survival; hiPSC single-cell survival, ATPlite luminescence; 100% = ROCK inhibitor wells, 0% = DMSO; survival enhancement, % at 20 µM; 0.044% of 360,000 active; AID 602274; in the data active = survival enhancement above about 18%;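 note: cells exposed to compounds for 16 hours before the ATP read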
Gli-Sufu antag – Gli-Sufu pathway antagonism; Sufu-KO-LIGHT fibroblasts, Gli luciferase reporter luminescence; inhibition, % at 5 µM; 0.74% of 340,000 active;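 active = inhibition above about 55%, limit read from the data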
697 NFkB conf – lowers PMA/ionomycin-induced NF-kB signal in 697 B cells; shares compounds with 697 NFkB inh; 697 B-cell NF-kB luciferase, 16 h; inhibition, % at 4 µM; 35% of 2,000 active; AID 449746; in the data active = inhibition mostly above about 28%, no sharp cut-off; inactive = mostly below about 22%
Each line names hits and unclear results; the compound was inactive in the other large screens (follow-up assays come after a bar, where shown).

O=C(COC(=O)c1ccco1)Nc1cccc(S(=O)(=O)N2CCOCC2)c1	none (no result: Hep lipid drop, Jurkat NFkB inh, 697 NFkB inh, Gli-Sufu antag)
C[C@H]1C=CC(=O)O[C@H]1c1ccccc1	697 NFkB inh 46 (no result: Hep lipid drop) | 697 NFkB conf inactive
CC(=O)N1CCN(C(=O)CCC(=O)O)CC1	none
N#Cc1cnn2c1nc(N1CCOCC1)c1ccccc12	697 NFkB inh 36 (no result: Hep lipid drop) | 697 NFkB conf inactive
CSCCC(NC(=O)OC(C)(C)C)C(=O)Oc1ccc2c(=O)c(-c3ccc4c(c3)OCCO4)coc2c1 (stereo not drawn)	none (no result: Hep lipid drop) | 697 NFkB conf inactive
O=C1CC(c2ccc3c(c2)OCO3)Sc2nc3ccccc3n21 (stereo not drawn)	none (no result: Hep lipid drop, H9c2 TAG inh) | 697 NFkB conf inactive
CSc1nnc2c3ccccc3n(Cc3ccccc3)c2n1	none
CC1CCCCN1C(=O)COC(=O)CSc1ccc(C(N)=O)cc1[N+](=O)[O-] (stereo not drawn)	none (no result: Hep lipid drop, Jurkat NFkB inh, 697 NFkB inh)
COCCN(C(=O)CNC(=O)c1cccs1)C(C(=O)NC(C)(C)C)c1ccccc1 (stereo not drawn)	none (no result: H9c2 TAG inh)
O=C(N=C1SC2CS(=O)(=O)CC2N1c1ccc(Br)cc1)C1CCCO1 (stereo not drawn)	none (no result: H9c2 TAG inh)
C[C@@H]1CN([C@@H](C)CO)C(=O)c2cc(NC(=O)C3CC3)ccc2O[C@@H]1CN(C)Cc1ccc(Cl)c(Cl)c1	none (no result: Hep lipid drop)
Clc1ccc(-c2c[n+](Cc3ccc(Cl)c(Cl)c3)c3n2CCC3)cc1	none (no result: Jurkat NFkB inh, H9c2 TAG inh, 697 NFkB inh, iPSC survival up, Gli-Sufu antag)
CCOC(=O)c1cn[nH]c1NC(=S)Nc1ccc(OC)cc1	none | 697 NFkB conf inactive
COc1cc(-c2[nH]nc3c2C(c2ccco2)C(C#N)=C(N)O3)cc(OC)c1OC (stereo not drawn)	697 NFkB inh 57 | 697 NFkB conf 37
CNc1ncc(C(=O)c2ccc(-c3ccccc3)cc2)s1	none | 697 NFkB conf inactive
COC(=O)c1cc(S(=O)(=O)NCC2CCN(Cc3cccc(Cl)c3)CC2)c[nH]1	none (no result: H9c2 TAG inh)
Cc1cc(C)c2nc(NC(=O)[C@@H](NC(=O)c3cccc(S(=O)(=O)N4CCOCC4)c3)C(C)C)sc2c1	697 NFkB inh 54 (no result: H9c2 TAG inh) | 697 NFkB conf 54
COCCCn1cc(CN2CC(N3CCN(CCN(C)C)CC3)CS2(=O)=O)nn1 (stereo not drawn)	none (no result: Hep lipid drop, Jurkat NFkB inh, H9c2 TAG inh, 697 NFkB inh, Gli-Sufu antag)
O=C(CCN1C(=O)/C(=C/c2cccs2)SC1=S)NC1=NCCS1	none (no result: Jurkat NFkB inh, 697 NFkB inh)
CN1CCN(c2ccccc2NC(=O)c2ccc(-c3ccc(Cl)c(Cl)c3)o2)CC1	none
COc1ccc2nc(-c3ccc(F)cc3)sc2c1	none (no result: Hep lipid drop) | 697 NFkB conf inactive
Cc1ccc(NC(=O)c2nc[nH]c2C(=O)NCC(=O)OC(C)(C)C)cc1	none
CC(CNC(=O)CCS(=O)(=O)c1ccc2c(c1)NC(=O)CO2)c1ccccc1 (stereo not drawn)	none (no result: H9c2 TAG inh)
O=C(O)C1CCN(C(=O)c2ccccc2Cl)CC1	none (no result: H9c2 TAG inh)
O=C(Nc1ccc2ccccc2c1)C(c1ccccc1)C1CCCC1 (stereo not drawn)	none (no result: H9c2 TAG inh) | 697 NFkB conf inactive
CCCOc1cccc(-c2cc(C(=O)N/N=C/c3ccccn3)c3ccccc3n2)c1	none
Cc1ccc(/C=N/NC(=O)c2n[nH]c3c2CCCC3)cc1	Hep lipid drop inconclusive
CSc1nnc2c3ccccc3n(CCc3ccccc3)c2n1	none (no result: Hep lipid drop) | 697 NFkB conf inactive
COc1ccc(N(C)C(=O)c2cc3c(s2)-c2c(C)cccc2OC3)c(OC)c1	none
Oc1c(CNc2ccccc2)cc(COCc2ccccc2)c2cccnc12	none (no result: Hep lipid drop)
COc1ccc(C)cc1NS(=O)(=O)c1ccc(NC(=O)CN(c2cc([N+](=O)[O-])ccc2C)S(C)(=O)=O)cc1	697 NFkB inh 38 (no result: H9c2 TAG inh) | 697 NFkB conf inactive
Cc1ccc(C(=O)N/N=C/c2nc3ccccc3n2C)cc1	697 NFkB inh 39 (no result: Hep lipid drop, H9c2 TAG inh) | 697 NFkB conf inactive
Cc1nc(NC2=NCN(CCc3ccccc3)CN2)nc2ccccc12	none (no result: Jurkat NFkB inh, H9c2 TAG inh, 697 NFkB inh, iPSC survival up, Gli-Sufu antag)
CC(C)c1ccc(S(=O)(=O)N2CCN(C(C)C(=O)Nc3ccccc3-c3ccccc3)CC2)cc1 (stereo not drawn)	697 NFkB inh 35 (no result: H9c2 TAG inh) | 697 NFkB conf inactive
COc1ccc2c(c1)C1C=CCC1C(c1cc3c(cc1Br)OCO3)N2 (stereo not drawn)	none (no result: Hep lipid drop)
COc1ccccc1/C=C1/SC(=S)N(CCC(=O)Nc2cccnc2)C1=O	697 NFkB inh 35 | 697 NFkB conf 28
COC(=O)c1sc2nc(C)cc(C)c2c1N	none
